Results taken from ChEMBL document CHEMBL3046353, “Synthesis and fungicidal activity of some 5-membered heterocyclic derivatives containing benzimidazoles” (1993).
The source made the active and inactive calls. The rule behind the calls is not given here.

How the values were obtained:
Sagittaria latifolia [1] = assay: Pre-emergence herbicidal activity against Sagittaria latifolia (broadleaf arrowhead); assay type: functional, organism-based
Oryza sativa [2] = assay: Herbicidal activity against Oryza sativa (rice) under paddy conditions; assay type: functional, organism-based
Avena sativa [3] = assay: Post-emergence herbicidal activity against Avena sativa; assay type: functional, organism-based
Echinochloa crus-galli [4] = assay: Herbicidal activity against Echinochloa crus-galli (barnyard grass) under paddy conditions; assay type: functional, organism-based
Culex pipiens pallens = assay: Insecticidal activity against Culex pipiens pallens (mosquito) at 3 to 5 ppm; assay type: functional, organism-based
Abutilon theophrasti [5] = assay: Post-emergence herbicidal activity against Abutilon theophrasti (velvetleaf); assay type: functional, organism-based
Convolvulaceae [6] = assay: Post-emergence herbicidal activity against Convolvulaceae (morning glory family); assay type: functional, organism-based
Spodoptera litura = assay: Insecticidal activity against Spodoptera litura; assay type: functional, organism-based
Rhizoctonia solani = assay: Fungicidal activity against Rhizoctonia solani at 500 ppm after 7 days by poisoned food technique; assay type: functional; settings: 168 h, read-out: GI
In short: (§1)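 Cultures kept on potato dextrose agar. Each compound, dissolved in acetone, was added to potato dextrose agar at a final 500 ppm (w/v) (poisoned food technique). A disc cut from the periphery of a seven-day-old culture was inoculated onto each set. Control sets held potato dextrose agar only. The read-out is percentage inhibition of fungal growth relative to control.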

Echinochloa crus-galli [7] = assay: Pre-emergence herbicidal activity against Echinochloa crus-galli (barnyard grass); assay type: functional, organism-based
Schoenoplectus acutus [8] = assay: Herbicidal activity against Schoenoplectus acutus (hardstem bulrush) under paddy conditions; assay type: functional, organism-based
Oryza sativa [9] = assay: Post-emergence herbicidal activity against Oryza sativa (rice); assay type: functional, organism-based
Sagittaria latifolia [10] = assay: Post-emergence herbicidal activity against Sagittaria latifolia (broadleaf arrowhead); assay type: functional, organism-based
Schoenoplectus acutus [11] = assay: Post-emergence herbicidal activity against Schoenoplectus acutus (hardstem bulrush); assay type: functional, organism-based
Oryza sativa [12] = assay: Pre-emergence herbicidal activity against Oryza sativa (rice); assay type: functional, organism-based
Convolvulaceae [13] = assay: Herbicidal activity against Convolvulaceae (morning glory family) under paddy conditions; assay type: functional, organism-based
Avena sativa [14] = assay: Pre-emergence herbicidal activity against Avena sativa; assay type: functional, organism-based
Echinochloa crus-galli [15] = assay: Post-emergence herbicidal activity against Echinochloa crus-galli (barnyard grass); assay type: functional, organism-based
Helminthosporium = assay: Fungicidal activity against Helminthosporium oryzae at 500 ppm after 7 days by poisoned food technique; assay type: functional; settings: 168 h, read-out: GI; in short: as §1
Schoenoplectus acutus [16] = assay: Pre-emergence herbicidal activity against Schoenoplectus acutus (hardstem bulrush); assay type: functional, organism-based
Convolvulaceae [17] = assay: Pre-emergence herbicidal activity against Convolvulaceae (morning glory family); assay type: functional, organism-based
Sagittaria latifolia [18] = assay: Herbicidal activity against Sagittaria latifolia (broadleaf arrowhead) under paddy conditions; assay type: functional, organism-based
Avena sativa [19] = assay: Herbicidal activity against Avena sativa under paddy conditions; assay type: functional, organism-based
Abutilon theophrasti [20] = assay: Pre-emergence herbicidal activity against Abutilon theophrasti (velvetleaf); assay type: functional, organism-based
Musca domestica = assay: Insecticidal activity against Musca domestica (house fly); assay type: functional, organism-based
Tetranychus cinnabarinus = assay: Insecticidal activity against Tetranychus cinnabarinus (carmine spider mite); assay type: functional, organism-based

Row | Structure (SMILES) | Activity (Sagittaria latifolia [1]) | Activity (Oryza sativa [2]) | Activity (Avena sativa [3]) | Activity (Echinochloa crus-galli [4]) | Activity (Culex pipiens pallens) | Activity (Abutilon theophrasti [5]) | Activity (Convolvulaceae [6]) | Activity (Spodoptera litura) | inhibition of growth at 500 ppm (Rhizoctonia solani) [%] | Activity (Echinochloa crus-galli [7]) | Activity (Schoenoplectus acutus [8]) | Activity (Oryza sativa [9]) | Activity (Sagittaria latifolia [10]) | Activity (Schoenoplectus acutus [11]) | Activity (Oryza sativa [12]) | Activity (Convolvulaceae [13]) | Activity (Avena sativa [14]) | Activity (Echinochloa crus-galli [15]) | inhibition of growth at 500 ppm (Helminthosporium) [%] | Activity (Schoenoplectus acutus [16]) | also measured
1 | c1ccc2[nH]c(CSc3nnc(-c4ccncc4)s3)nc2c1 | inactive | inactive | inactive | inactive | Active | inactive | inactive | inactive | 21.3 | inactive | inactive | inactive | inactive | inactive | inactive | inactive | inactive | inactive | 54.5 | inactive | Activity (Convolvulaceae [17]): inactive; Activity (Sagittaria latifolia [18]): inactive; Activity (Avena sativa [19]): inactive; Activity (Abutilon theophrasti [20]): inactive; Activity (Musca domestica): inactive; Activity (Tetranychus cinnabarinus): inactive
2 | Cc1ccc2[nH]c(CSc3nnc(-c4cccc(Cl)c4)s3)nc2c1 | inactive | inactive | inactive | inactive | Active | inactive | inactive | inactive | 60.4 | inactive | inactive | inactive | inactive | inactive | inactive | inactive | inactive | inactive | 81.2 | inactive | Activity (Convolvulaceae [17]): inactive; Activity (Sagittaria latifolia [18]): inactive; Activity (Avena sativa [19]): inactive; Activity (Abutilon theophrasti [20]): inactive; Activity (Musca domestica): inactive; Activity (Tetranychus cinnabarinus): inactive
3 | c1ccc(-c2nnc(SCc3nc4ccccc4[nH]3)o2)cc1 | inactive | inactive | inactive | inactive | Active | inactive | inactive | inactive | 65.2 | inactive | inactive | inactive | inactive | inactive | inactive | inactive | inactive | inactive | 73.5 | inactive | Activity (Convolvulaceae [17]): inactive; Activity (Sagittaria latifolia [18]): inactive; Activity (Avena sativa [19]): inactive; Activity (Abutilon theophrasti [20]): inactive; Activity (Musca domestica): inactive; Activity (Tetranychus cinnabarinus): inactive
